Measured values of several laboratories.
Compare with care: the assays were run in different laboratories.
Cell line: A549
Effect on: cell growth or viability

| SMILES | technique | concentration | time | endpoint | result |
| --- | --- | --- | --- | --- | --- |
| O=C(CN1C(=O)/C(=C/C2CC2)SC1=S)Nc1ccccc1 | MTT | 10 µM |  | inhibition | 28.9% |
| CS(=O)(=O)CCNCc1ccc(-c2ccc3ncnc(Nc4ccc(OCc5cccc(F)c5)c(Cl)c4)c3c2)o1 | MTT |  | 72 h | EC50 | 67 µM |
| COc1ccccc1OCCNCC(O)COc1cccc2[nH]c3ccccc3c12 (centres unmarked) | CCK-8 | 100 µM | 72 h | viability | < 50% |
| COC(C)(C)CCC[C@](C)(O)[C@H]1CC[C@]2(C)[C@@H]1[C@H](O)C[C@@H]1[C@@]3(C)CC[C@H](O)C(C)(C)[C@@H]3CC[C@]12C | MTT |  | 72 h | IC80 | 35.9 µM |
| O=C(CN1C(=O)/C(=C/c2ccccc2)SC1=S)Nc1ccccc1 | MTT | 10 µM |  | inhibition | 43.3% |
| COC(=O)C1=C(C)NC(C)=C(C(=O)OCCN(C)Cc2ccccc2)C1c1cccc([N+](=O)[O-])c1 (centres unmarked) | CCK-8 | 100 µM | 72 h | viability | < 50% |
| COc1ccc2c(c1)C(=NNc1nc(-c3ccc(OC)c(OC)c3)nc3ccccc13)C(=O)N2 |  | 30 µM |  | inhibition | 17% |
| O=C(CN1C(=O)/C(=C/c2cccc(O)c2)SC1=S)Nc1ccccc1 | MTT | 10 µM |  | inhibition | 14.5% |
| CCn1cc(C(=O)O)c(=O)c2cc(F)c(N3CCNCC3)cc21 | SRB |  | 48 h | GI50 | > 80 µg/mL |
| COc1cccc(NC(=O)CN2C(=O)/C(=C/c3ccccc3)SC2=S)c1 | MTT | 10 µM |  | inhibition | 26.3% |
| CCCCc1nc(Cl)c(CO)n1Cc1ccc(-c2ccccc2-c2nn[nH]n2)cc1 | MTT |  | 72 h | EC50 | 63 µM |
| CC(C)=CCC[C@](C)(O)[C@H]1CC[C@]2(C)[C@@H]1[C@H](O)C[C@@H]1[C@@]3(C)CC[C@H](O[C@@H]4O[C@H](CO)[C@@H](O)[C@H](O)[C@H]4O[C@@H]4O[C@H](CO)[C@@H](O)[C@H](O)[C@H]4O)C(C)(C)[C@@H]3CC[C@]12C | MTT |  | 72 h | IC20 | > 100 µM |
| Cn1c(=O)c(NN=C2C(=O)Nc3ccc(F)cc32)nc2ccccc21 |  | 30 µM |  | inhibition | 53.2% |
| O=C(CN1C(=O)/C(=C/c2cccc(Cl)c2)SC1=S)Nc1ccccc1 | MTT | 10 µM |  | inhibition | 25.9% |
| CC/C(=C(\c1ccccc1)c1ccc(OCCN(C)C)cc1)c1ccccc1 | ATP luminescence |  | 72 h | EC90 | 26.1 µM |
| CNS(=O)(=O)Nc1nccc(Cc2c(C)c3ccc(Oc4ncccn4)cc3oc2=O)c1F | CCK-8 |  |  | GI50 | 5.07 µM |
| Cn1c(=O)c(NN=C2C(=O)Nc3ccc(Cl)cc32)nc2ccccc21 |  | 30 µM |  | inhibition | 27.1% |
| CCN(CC)CCNC(=O)c1c(C)[nH]c(/C=C2\C(=O)Nc3ccc(F)cc32)c1C |  | 30 µM |  | inhibition | 85.7% |
| O=C1Nc2ccccc2C1=NNc1nnc(Cc2ccccc2)c2ccccc12 |  | 30 µM |  | inhibition | 81.1% |
| COc1cccc(NC(=O)CN2C(=O)/C(=C/C3CC3)SC2=S)c1 | MTT | 10 µM |  | inhibition | 17.2% |
